Shown are actives, neighbours in structure and some others; about 3.5% of the full set was active somewhere.
RGS4 block = human RGS4 inhibition. P49798. HEK293 M3R/RGS4 inducible, Fluo-4 calcium flux; hits give high values; triggered by carbachol at its EC20. B-score at 10 µM. actives 0.45% (n = 310,000);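 active = B-score, a plate-corrected calcium signal, over three deviations above library mean, with baseline fluorescence within five deviations of library mean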;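 also: RGS4 expression induced by doxycycline in cells with stable M3 receptor; B-score is computed from the integrated fluorescence ratio over baseline after carbachol; higher B-score means a larger calcium signal and so more RGS4 inhibition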
Target sequence (P49798 whole entry, looked up): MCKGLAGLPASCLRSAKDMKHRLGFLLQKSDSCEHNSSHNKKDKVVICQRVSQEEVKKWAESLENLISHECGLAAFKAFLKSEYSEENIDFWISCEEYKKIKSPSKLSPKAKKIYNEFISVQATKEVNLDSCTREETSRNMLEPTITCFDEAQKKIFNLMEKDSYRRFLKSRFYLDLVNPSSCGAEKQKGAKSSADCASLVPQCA
MrgX1 PAM = human MrgX1 positive allosteric modulation, primary screen | B-score at 10 µM | actives 0.63% (n = 310,000) | MrgX1-HEK293, Fluo-4 calcium flux, FDSS; hits give high values | AID 588675;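 active = plate-corrected calcium response at least 3 library SD above typical, normal starting fluorescence, not activating the receptor alone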;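 also: compound read alongside a low EC10 to EC30 dose of BAM8-22 agonist; peak minus trough fluorescence over baseline measured at the second addition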
Target sequence (Q96LB2 whole entry, looked up): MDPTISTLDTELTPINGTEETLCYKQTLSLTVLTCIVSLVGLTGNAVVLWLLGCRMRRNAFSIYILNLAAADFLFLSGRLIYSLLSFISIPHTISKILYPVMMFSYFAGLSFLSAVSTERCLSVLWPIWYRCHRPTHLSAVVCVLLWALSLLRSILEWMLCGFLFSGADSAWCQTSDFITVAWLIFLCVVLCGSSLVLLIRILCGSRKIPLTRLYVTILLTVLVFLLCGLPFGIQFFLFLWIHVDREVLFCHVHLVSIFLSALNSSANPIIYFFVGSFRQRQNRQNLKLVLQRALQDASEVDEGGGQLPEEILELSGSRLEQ
MrgX1 antagonist = blocks BAM8-22 activation of human MrgX1 receptor. MRGX1-HEK293 calcium flux, Fluo-4, BAM8-22 antagonism; hits give low values. Q96LB2. actives 1.3% (n = 310,000). B-score at 10 µM;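 active = calcium-response B-score plate-corrected more than 3 library SD below zero, starting fluorescence within 5 deviations, no agonist response on first addition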;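 also: peak minus trough fluorescence over baseline after final BAM8-22 challenge near maximal dose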
MrgX1 ag = agonists of human MrgX1 receptor. Q96LB2. MrgX1-HEK293 cells, Fluo-4 calcium fluorescence, agonist mode; hits give high values. B-score at 10 µM. actives 0.44% (n = 310,000). AID 588627;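 active = calcium response B-score plate-corrected fluorescence ratio at least 3 library SD, with starting fluorescence B-score inside 5 SD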
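Test system: HEK293 cells stably expressing human MrgX1 receptor; amount: 15,000 cells per well; doses: compound delivered in addition one of three; times: overnight plating before 1 h dye loading; detection: Fluo-4 NW calcium-flux fluorescence, kinetic read; read-out basis: B-scored fluorescence response ratio; controls: positive and negative controls per plate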
RGS4 act = potentiators or activators of RGS4; HEK293 M3R/inducible RGS4, carbachol calcium flux Fluo4; hits give low values; B-score at 10 µM; actives 0.92% (n = 310,000); AID 463111;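 active = B-score of the integrated calcium signal more than 4 SD below the library mean, with starting fluorescence not abnormally high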;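 also: negative B-score means reduced calcium response which marks RGS4 activation or potentiation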
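Assay system: HEK293 FlpIn-TREx cells, stable M3R, doxycycline-inducible RGS4 / Probe or stimulus: carbachol, ECmax concentration / Times: overnight RGS4 induction, 30 min dye load 37 °C, 20 min compound RT / Signal: kinetic calcium fluorescence imaging with Fluo4-AM dye, 2 µM / Measure: Agonist-evoked peak-minus-minimum fluorescence over baseline, integrated ratio, B score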
Active calls of the source: *.

What do the screens show for `O=C(/C=C/c1cccc(F)c1)Nc1nccs1`?
RGS4 block: inactive; MrgX1 PAM: inactive; MrgX1 antagonist: -6.28*; MrgX1 ag: inactive; RGS4 act: inactive

Results for CNCCOc1ccccc1-c1ccccc1 ?
RGS4 block: inactive; MrgX1 PAM: inactive; MrgX1 antagonist: inactive; MrgX1 ag: inactive; RGS4 act: inactive

Results for COc1ccc(C2(CNC(=O)c3cccs3)CCOCC2)cc1 ?
RGS4 block: inactive; MrgX1 PAM: inactive; MrgX1 antagonist: inactive; MrgX1 ag: inactive; RGS4 act: inactive

Results for Cc1ccc(C(=O)Nc2nc3ccc(S(C)(=O)=O)cc3s2)o1 ?
RGS4 block: inactive; MrgX1 PAM: inactive; MrgX1 antagonist: inactive; MrgX1 ag: inactive; RGS4 act: inactive

Results for CCN(CC)c1ccc(C=C2C(=O)OC(c3ccccc3)OC2=O)cc1 (configuration not stated) ?
RGS4 block: inactive; MrgX1 PAM: inactive; MrgX1 antagonist: inactive; MrgX1 ag: 27.3*; RGS4 act: inactive

How did COc1ccc(CCNC(=O)C2CCN(S(=O)(=O)c3c(C)noc3C)CC2)cc1OC do in these assays?
RGS4 block: inactive; MrgX1 PAM: inactive; MrgX1 antagonist: inactive; MrgX1 ag: inactive; RGS4 act: inactive

Results for CC1CCCN(c2nc(-c3cccnc3)nc3scc(-c4ccccc4)c23)C1 (configuration not stated) ?
RGS4 block: inactive; MrgX1 PAM: inactive; MrgX1 antagonist: inactive; MrgX1 ag: inactive; RGS4 act: -7.27*

Results for O=C(CN1CCN(c2ccc(F)cc2)CC1)OCc1ccccc1 ?
RGS4 block: inactive; MrgX1 PAM: inactive; MrgX1 antagonist: inactive; MrgX1 ag: inactive; RGS4 act: inactive

Results for COc1cc(/C=N\Nc2nc3ccccc3o2)cc(OC)c1OC ?
RGS4 block: inactive; MrgX1 PAM: inactive; MrgX1 antagonist: -6.61*; MrgX1 ag: inactive; RGS4 act: inactive

How did COc1ccccc1C(C#N)N1N=C(C)CC1c1ccccc1 (configuration not stated) do in these assays?
RGS4 block: inactive; MrgX1 PAM: inactive; MrgX1 antagonist: inactive; MrgX1 ag: 28*; RGS4 act: inactive

How did Cc1nc2c(C(=O)N3CCN(C)CC3)cnn2c(C)c1Cc1ccc(Cl)cc1 do in these assays?
RGS4 block: inactive; MrgX1 PAM: inactive; MrgX1 antagonist: inactive; MrgX1 ag: inactive; RGS4 act: inactive

Results for COc1ccc(-c2noc(CN(C(=O)c3ccc4c(c3)OCO4)C(C)C)n2)cc1 ?
RGS4 block: inactive; MrgX1 PAM: inactive; MrgX1 antagonist: inactive; MrgX1 ag: inactive; RGS4 act: inactive

What do the screens show for `CCNC(=S)N1CCN(S(=O)(=O)/C=C/c2ccccc2)CC1`?
RGS4 block: inactive; MrgX1 PAM: inactive; MrgX1 antagonist: inactive; MrgX1 ag: inactive; RGS4 act: inactive

How did CN1CCCN(C(=O)c2cc(-c3ccc(Cl)c(Cl)c3Cl)nc3ccccc23)CC1 do in these assays?
RGS4 block: inactive; MrgX1 PAM: inactive; MrgX1 antagonist: inactive; MrgX1 ag: 40.7*; RGS4 act: inactive

Results for CSc1ncccc1C(=O)NCCc1ccccc1 ?
RGS4 block: inactive; MrgX1 PAM: inactive; MrgX1 antagonist: inactive; MrgX1 ag: inactive; RGS4 act: inactive

What do the screens show for `CCc1cccc2c(C(=O)COC(=O)c3nn(C)c(=O)c4ccccc34)c[nH]c12`?
RGS4 block: inactive; MrgX1 PAM: inactive; MrgX1 antagonist: inactive; MrgX1 ag: inactive; RGS4 act: -7.33*

What do the screens show for `COCCN1CCc2c(C)nc3c(-c4ccc(OC)c(OC)c4)cnn3c21`?
RGS4 block: inactive; MrgX1 PAM: inactive; MrgX1 antagonist: inactive; MrgX1 ag: inactive; RGS4 act: inactive

How did Cc1ccc(CN2C(=O)CSC2c2cccnc2)cc1 (configuration not stated) do in these assays?
RGS4 block: inactive; MrgX1 PAM: inactive; MrgX1 antagonist: inactive; MrgX1 ag: inactive; RGS4 act: inactive

Results for Cc1cccc(NCc2ccccc2OCc2ccccc2F)c1 ?
RGS4 block: inactive; MrgX1 PAM: inactive; MrgX1 antagonist: inactive; MrgX1 ag: inactive; RGS4 act: inactive

What do the screens show for `O=C(COc1ccccc1F)N1CCN(S(=O)(=O)/C=C/c2ccccc2)CC1`?
RGS4 block: inactive; MrgX1 PAM: inactive; MrgX1 antagonist: inactive; MrgX1 ag: inactive; RGS4 act: inactive

What do the screens show for `O=C(Nc1ccccc1Cl)C1(c2ccccc2)CC1(Cl)Cl` (configuration not stated)?
RGS4 block: inactive; MrgX1 PAM: inactive; MrgX1 antagonist: inactive; MrgX1 ag: inactive; RGS4 act: -7.03*

Results for CC(C)[N+](C)(C)CC#CC(O)(c1ccccc1)c1ccccc1 ?
RGS4 block: inactive; MrgX1 PAM: inactive; MrgX1 antagonist: inactive; MrgX1 ag: inactive; RGS4 act: -7.77*

What do the screens show for `Cc1cccc(-n2c(C)cc(C=C3C(=O)c4ccccc4C3=O)c2C)c1`?
RGS4 block: inactive; MrgX1 PAM: inactive; MrgX1 antagonist: inactive; MrgX1 ag: inactive; RGS4 act: -10*

Results for CC1CC1C(=O)OCC(=O)NCc1ccc(Cl)cc1Cl (configuration not stated) ?
RGS4 block: inactive; MrgX1 PAM: inactive; MrgX1 antagonist: inactive; MrgX1 ag: inactive; RGS4 act: inactive

What do the screens show for `Cc1ccc(-c2nn3c(C)nnc3s2)cc1NC(=O)c1ccc(OC(C)C)cc1`?
RGS4 block: inactive; MrgX1 PAM: inactive; MrgX1 antagonist: inactive; MrgX1 ag: inactive; RGS4 act: inactive

Results for O=c1[nH]c(Cc2ccccc2)nc2scc(-c3ccccc3)c12 ?
RGS4 block: inactive; MrgX1 PAM: inactive; MrgX1 antagonist: inactive; MrgX1 ag: inactive; RGS4 act: inactive

What do the screens show for `COC(=O)c1cc(-c2ccc(C)o2)nc2ccccc12`?
RGS4 block: inactive; MrgX1 PAM: inactive; MrgX1 antagonist: inactive; MrgX1 ag: inactive; RGS4 act: inactive

Results for CCN(CC)CCCNC(=O)C1c2ccccc2Oc2ccccc21 ?
RGS4 block: inactive; MrgX1 PAM: inactive; MrgX1 antagonist: inactive; MrgX1 ag: inactive; RGS4 act: -7.33*

How did NC(N)=NC(=O)c1nc(Cl)c(N2CCCCCC2)nc1N do in these assays?
MrgX1 PAM: inactive; MrgX1 antagonist: inactive; MrgX1 ag: 57.4*

What do the screens show for `O=C(O)c1ccc(-c2nc3ccccc3s2)o1`?
RGS4 block: inactive; MrgX1 PAM: inactive; MrgX1 antagonist: inactive; MrgX1 ag: inactive; RGS4 act: inactive

Results for Cc1nn(C)c(C(=O)N/N=C/c2cc3c(cc2Br)OCO3)c1Br ?
RGS4 block: inactive; MrgX1 PAM: inactive; MrgX1 antagonist: inactive; MrgX1 ag: inactive; RGS4 act: inactive

Assay outcomes deposited in PubChem by Johns Hopkins Ion Channel Center.
